The source made the active and inactive calls. No cut-off for these calls is given here.
Tests used:
Sphaerechinus granularis [1] = test: Inhibition of sea urchin egg fertilization after 10 mins; assay type: functional
How it was run: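 Sphaerechinus granularis eggs, each experiment using eggs from a single female, about 50,000 eggs/ml. Eggs were treated 10 min with compound in MeOH-H2O (20:80), diluted five-fold with filtered sea water and fertilized. Controls were handled the same way. Cleavage was checked by light microscopy in vivo at 10 min and 2 h. Values are given as LD50 (M).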

Cladosporium cucumerinum = test: Antifungal activity against Cladosporium cucumerinum; assay type: functional
How it was run: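 Direct bioautography on TLC: samples spotted on TLC plates, then sprayed with a suspension of Cladosporium cucumerinum. Activity is recorded as the minimum inhibition dose in μg spotted.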

Sphaerechinus granularis [2] = test: Inhibition of sea urchin egg fertilization at <10 uM after 10 mins

| Structure (SMILES) | LD50 (Sphaerechinus granularis [1]) | MIC (Cladosporium cucumerinum) [µg] | Activity (Sphaerechinus granularis [2]) |
| --- | --- | --- | --- |
| CC(C)[C@@H](O)CC[C@@H](C)[C@H]1C[C@@H](O)[C@@H]2[C@]1(C)CC[C@@H]1[C@@]3(C)CC[C@H](O)[C@H](O)[C@@H]3[C@@H](O)C[C@]12O | 1 ×10⁻⁶ M |  |  |
| CC(C)[C@@H](O)CC[C@@H](C)[C@H]1C[C@@H](O)[C@@H]2[C@]1(C)CC[C@@H]1[C@@]3(C)CC[C@H](O)C[C@@H]3[C@@H](O)C[C@]12O |  | 3 | inactive |
| CO[C@H]1[C@H](O[C@H]2[C@H](OCC[C@@H](CC[C@@H](C)[C@H]3[C@@H](O)[C@@H](O)[C@@H]4[C@]3(C)CC[C@@H]3[C@@]5(C)CC[C@H](O)[C@H](O)[C@@H]5[C@@H](O)C[C@]34O)C(C)C)OC[C@@H](O)[C@@H]2O)OC[C@@H](O)[C@@H]1O [HALITYLOSIDE A] | 1 ×10⁻⁵ M | 40 |  |
| CO[C@H]1[C@H](O[C@H]2[C@H](OCC[C@@H](CC[C@@H](C)[C@H]3[C@@H](O)[C@@H](O)[C@@H]4[C@]3(C)CC[C@@H]3[C@@]5(C)CC[C@H](O)C[C@@H]5[C@@H](O)C[C@]34O)C(C)C)OC[C@@H](O)[C@@H]2O)OC[C@@H](O)[C@@H]1O [HALITYLOSIDE B] | 1 ×10⁻⁵ M |  |  |
| CO[C@H]1[C@H](O[C@H]2[C@H](O[C@@H](CC[C@@H](C)[C@H]3C[C@@H](O)[C@@H]4[C@]3(C)CC[C@@H]3[C@@]5(C)CC[C@H](O)[C@H](O)[C@@H]5[C@@H](O)C[C@]34O)C(C)C)O[C@@H](CO)[C@@H]2O)OC[C@@H](OC)[C@@H]1O [HALITYLOSIDE D] | 1 ×10⁻⁶ M |  |  |
| CO[C@H]1[C@H](O[C@H]2[C@H](O[C@@H](CC[C@@H](C)[C@H]3C[C@@H](O)[C@@H]4[C@]3(C)CC[C@@H]3[C@@]5(C)CC[C@H](O)C[C@@H]5[C@@H](O)C[C@]34O)C(C)C)O[C@@H](CO)[C@@H]2O)OC[C@@H](OC)[C@@H]1O [HALITYLOSIDE E] | 1 ×10⁻⁷ M | 10 |  |
| CO[C@H]1[C@H](O[C@H]2[C@H](O[C@@H](CC[C@@H](C)[C@H]3C[C@@H](O)[C@@H]4[C@]3(C)CC[C@@H]3[C@@]5(C)CC[C@H](O)C[C@@H]5[C@H](O)C[C@]34O)C(C)C)O[C@@H](CO)[C@@H]2O)OC[C@@H](OC)[C@@H]1O [HALITYLOSIDE F] | 1 ×10⁻⁶ M | 5 |  |
